Results published in ChEMBL document CHEMBL3400028, “Evaluation of Aconitum diterpenoid alkaloids as antiproliferative agents” (2015).

What was measured:
Assay type in all cases: functional
[1] = Selectivity ratio of GI50 for human KB cells to GI50 for multidrug-resistant P-gp expressing human KBVIN cells
Method in brief: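 Ratio of GI50 in parental KB to GI50 in P-gp-overexpressing KB-VIN. […] KB-VIN cells were grown 7–10 days without vincristine before the assay.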

[2] = Antiproliferative activity against multidrug-resistant P-gp expressing human KBVIN cells by sulforhodamine B assay
Method in brief: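 Vincristine-resistant KB subline kept in 100 nM vincristine, then grown 7–10 days without it before testing. RPMI 1640 with 10% FBS, 37 °C, 5% CO2. 3–5 × 10³ cells/well exposed 72 h to a concentration series, paclitaxel as assay control. SRB staining after TCA fixation, A515 read. GI50 is the 50% absorbance reduction versus untreated cells; three or more experiments.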

KB = assay: Antiproliferative activity against human KB cells by sulforhodamine B assay
Method in brief: (§1)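 Cells in RPMI 1640 (25 mM HEPES, 2 mM L-glutamine, 10% heat-inactivated FBS, antibiotics) at 37 °C, 5% CO2. Seeded at 3–5 × 10³/well with graded concentrations, paclitaxel as assay control, for 72 h. TCA-fixed, stained with 0.04% SRB, dye dissolved in 10 mM Tris, A515 read. GI50 is the concentration halving absorbance versus untreated cells; three or more experiments.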

A549 = assay: Antiproliferative activity against human A549 cells by sulforhodamine B assay; method in brief: as §1
DU-145 = assay: Antiproliferative activity against human DU145 cells by sulforhodamine B assay; method in brief: as §1

Row | GI50 (KB) [µM] | GI50 (A549) [µM] | GI50 (DU-145) [µM] | SMILES | RatioGI50 [1] | GI50 [2] [µM]
1 | 10 | 10 | 10 | C=C1[C@H]2C[C@@H]3C4N5C[C@]6(C)CCC[C@@]47[C@@H]6[C@@H]5C[C@]3([C@@H]1O)[C@H]7[C@H]2OC(=O)c1ccc(C(F)(F)F)cc1 | 10 | 10
2 | > 20 | > 20 | > 20 | C=C1[C@H]2C[C@@H]3C4N5C[C@]6(C)CCC[C@@]47[C@@H]6[C@@H]5C[C@]3([C@@H]1OC(C)=O)[C@H]7[C@H]2OC(C)=O | >20 | > 20
3 | 10 | 10 | 10 | C=C1[C@H]2C[C@@H]3C4N5C[C@]6(C)CCC[C@@]47[C@@H]6[C@@]5(OC(=O)c4ccc(OC)c(OC)c4)C[C@]3([C@@H]1O)[C@H]7[C@H]2OC(=O)c1ccc(OC)c(OC)c1 | 10 | 10
4 | > 20 | > 20 | > 20 | C=C1[C@H]2C[C@@H]3C4N5C[C@]6(C)CCC[C@@]47[C@@H]6[C@@H]5C[C@]3([C@@H]1OC(=O)c1ccc(F)cc1)[C@H]7[C@H]2O | >20 | > 20
5 | 10 | 10 | 10 | C=C1[C@H]2C[C@@H]3C4N5C[C@]6(C)CCC[C@@]47[C@@H]6[C@@]5(O)C[C@]3([C@@H]1O)[C@H]7[C@H]2OC(=O)c1ccc(C(F)(F)F)cc1 | 10 | 10
6 | > 20 | > 20 | > 20 | COC[C@]12CC[C@H](O)[C@]34C(NC1)[C@@](O)([C@@H](OC)[C@H]23)[C@@]1(O)C[C@H](OC)[C@H]2C[C@@H]4[C@@H]1[C@H]2OC | >20 | > 20
7 | > 20 | > 20 | > 20 | C=C1[C@H]2C[C@@H]3C4N5C[C@]6(C)CCC[C@@]47[C@@H]6[C@@]5(O)C[C@]3([C@@H]1OC(C)=O)[C@H]7[C@H]2OC(C)=O |  | > 20
8 | > 20 | > 20 | > 20 | C=C1[C@H]2C[C@@H]3C4N5C[C@]6(C)CCC[C@@]47[C@@H]6[C@@]5(O)C[C@]3([C@@H]1OC(C)=O)[C@H]7[C@H]2O |  | > 20

Second part, the compound before the results:

Row | SMILES | GI50 (KB) [µM] | GI50 (A549) [µM] | GI50 (DU-145) [µM] | RatioGI50 [1] | GI50 [2] [µM]
9 | CCN1C[C@]2(COC)CC[C@H](OC(=O)c3ccc(C(F)(F)F)cc3)[C@]34C1[C@@](O)([C@@H](OC)[C@H]23)[C@@]1(O)C[C@H](OC)[C@H]2C[C@@H]4[C@@H]1[C@H]2O | > 20 | > 20 | > 20 | >20 | > 20
10 | C=C1[C@H]2C[C@@H]3C4N5C[C@]6(C)CCC[C@@]47[C@@H]6[C@@]5(O)C[C@]3([C@@H]1OC(=O)/C=C/c1ccccc1)[C@H]7[C@H]2O | > 20 | > 20 | > 20 | >20 | > 20
11 | C=C1[C@@H](O)[C@]23C[C@@H]1[C@@H](OC(=O)c1ccccc1)C[C@H]2[C@@]12C4C3C[C@@H]1[C@@](C)(CC[C@H]2O)CN4CC | > 20 | > 20 | > 20 | >20 | > 20
12 | C=C1[C@H]2C[C@@H]3C4N5C[C@]6(C)CCC[C@@]47[C@@H]6[C@@]5(O)C[C@]3([C@@H]1O)[C@H]7[C@H]2OC(=O)c1cccnc1 | > 20 | > 20 | > 20 | >20 | > 20
13 | C=C1[C@H]2C[C@@H]3C4N5C[C@]6(C)CCC[C@@]47[C@@H]6[C@@]5(O)C[C@]3([C@@H]1O)[C@H]7[C@H]2OC(=O)c1ccc([N+](=O)[O-])cc1 | 6.4 | 5.8 | 7.2 | 1 | 6.4
14 | CCN1C2OC3CCC2(COC)[C@H]2[C@H](OC)[C@]4(O)C1[C@@]32[C@@H]1C[C@H]2[C@H](O)[C@@H]1[C@]4(O)C[C@@H]2OC | > 20 | > 20 | > 20 | >20 | > 20
15 | C=C1[C@H]2C[C@@H]3C4N5C[C@]6(C)CCC[C@@]47[C@@H]6[C@@H]5C[C@]3([C@@H]1O)[C@H]7[C@H]2OC(=O)c1ccccc1 | > 20 | > 20 | > 20 | >20 | > 20
16 | C=C1[C@H]2C[C@@H]3C4N5C[C@]6(C)CCC[C@@]47[C@@H]6[C@@H]5C[C@]3([C@@H]1OC(=O)c1ccccc1)[C@H]7[C@H]2OC(=O)c1ccccc1 | 6 | 8.4 | 9.3 | 0.8 | 7.5
17 | C=C1[C@H]2C[C@H]3C4N(Cc5ccccc5)C[C@]5(C)CCC[C@]46[C@H]([C@H]2O)C3(CC(=O)[C@H]56)[C@@H]1O (some centres not stated) | > 20 | > 20 | > 20 | >20 | > 20
18 | C=C1[C@H]2C[C@@H]3C4N5C[C@]6(C)CCC[C@@]47[C@@H]6[C@@H]5C[C@]3([C@@H]1O)[C@H]7[C@H]2OC(=O)c1ccccc1C(F)(F)F | > 20 | > 20 | > 20 | >20 | > 20
19 | C=C1[C@H]2C[C@H]3C4N5C[C@]6(C)CCC[C@]47[C@H]([C@H]2OC(=O)/C=C/c2ccccc2)C3(C[C@]5(O)[C@H]67)[C@@H]1O | 7 | 8.4 | 6.5 | 1.1 | 6.4
20 | C=C1[C@H]2C[C@@H]3C4N5C[C@]6(C)CCC[C@@]47[C@@H]6[C@@H]5C[C@]3([C@@H]1O)[C@H]7[C@H]2OC(=O)c1cccnc1 | > 20 | > 20 | > 20 | >20 | > 20
21 | C=C1[C@H]2C[C@@]3([C@@H]1OC(C)=O)[C@@H](C[C@@H]2O)[C@@]12C4[C@@H]3C[C@@H]1[C@@](C)(CC[C@@H]2O)C[N+]4([O-])CC (some centres not stated) | > 20 | > 20 | > 20 | >20 | > 20
22 | CCN1C(=O)[C@]2(C)CC[C@H](OC)[C@@]34[C@@H]5C[C@H]6[C@H](OC)[C@@H]5[C@@]5(C[C@@H]6OC)OCO[C@@]5([C@@H](O)[C@@H]32)[C@@H]14 | > 20 | > 20 | > 20 | >20 | > 20
23 | CCN1C[C@]2(COC)CC[C@H](OC)[C@]34C1C([C@H](OC)[C@H]23)[C@]1(OC(C)=O)[C@H]2[C@@H](OC(=O)c3ccc(OC)cc3)[C@](O)(C[C@H]24)[C@@H](OC)[C@@H]1O [DEOXYJESACONITINE] | > 20 | > 20 | > 20 | >20 | > 20
24 | C=C1[C@H]2C[C@@H]3C4N(C(C)=O)C[C@]5(C)CCC[C@@]46[C@@H]5C(=O)C[C@]3([C@@H]1OC(C)=O)[C@H]6[C@H]2OC(C)=O (some centres not stated) | > 20 | > 20 | > 20 |  | > 20
